According to ChEMBL document CHEMBL4706541, “Design and synthesis of 1H-indazole-3-carboxamide derivatives as potent and selective PAK1 inhibitors with anti-tumour migration and invasion activities” (Eur J Med Chem, 2020):

Experiments:
MDA-MB-231 = assay: Antimigratory activity against human MDA-MB-231 cells after 24 hrs by inverted microscopic based Wound healing assay; format: functional, cell-based; conditions: dose 0.25-1 µM
How it was run: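 Cells grown to confluence and scratched with a sterile pipette tip, or placed at 1×10^5 cells in serum-free DMEM with 0.1% […] in the upper part of Matrigel-coated Boyden chambers over DMEM with 10% FBS. Compound treatment for 24 h at 37 °C. Read-out is wound distance from images or the count of invaded cells on the lower filter face after fixing and staining. Data given as means ± SD.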

[1] = target: Mast/stem cell growth factor receptor Kit (Homo sapiens) (UniProt P10721); assay: Inhibition of c-Kit (unknown origin) assessed as residual activity at 0.1 uM preincubated for 20 min followed by [gamma33P]ATP addition and measured after 120 mins by Hotspot assay relative to control; conditions: time 140.0 min
How it was run: (§1)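 Radiometric HotSpot kinase assay. Kinase and substrate are combined in 20 mM Hepes pH 7.5, 10 mM MgCl2, 1 mM EGTA, 0.02% Brij35, 0.02 mg/mL BSA, 0.1 mM Na3VO4, 2 mM DTT and 1% DMSO. Compound is added and preincubated 20 min at room temperature. The reaction starts with ATP plus 33P-ATP at 10 µM final and runs 120 min at 25 °C. Filter-binding read-out, given as % activity remaining versus DMSO.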

[2] = target: Vascular endothelial growth factor receptor 2 (Homo sapiens) (UniProt P35968); assay: Inhibition of VEGFR2 (unknown origin) assessed as residual activity at 0.1 uM preincubated for 20 min followed by [gamma33P]ATP addition and measured after 120 mins by Hotspot assay relative to control; conditions: time 140.0 min; how it was run: as §1
[3] = target: Mitogen-activated protein kinase 3 (Homo sapiens) (UniProt P27361); assay: Inhibition of ERK1 (unknown origin) assessed as residual activity at 0.1 uM preincubated for 20 min followed by [gamma33P]ATP addition and measured after 120 mins by Hotspot assay relative to control; conditions: time 140.0 min; how it was run: as §1
[4] = target: Serine/threonine-protein kinase PAK 2 (Homo sapiens) (UniProt Q13177); assay: Inhibtion of recombinant human N-terminal GST/His6-tagged PAK2 (D3 to R524 residues) expressed in sf9 insect cells assessed as residual activity at 0.1 uM using RRRLSFAEPG as substrate preincubated for 20 min followed by [gamma33P]ATP addition and measured after 120 mins by Hotspot assay relative to control; conditions: time 140.0 min; how it was run: as §1
[5] = target: Serine/threonine-protein kinase 24 (Homo sapiens) (UniProt Q9Y6E0); assay: Inhibition of STK24 (unknown origin) assessed as residual activity at 0.1 uM preincubated for 20 min followed by [gamma33P]ATP addition and measured after 120 mins by Hotspot assay relative to control; conditions: time 140.0 min; how it was run: as §1
[6] = target: T1, Serine/threonine-protein kinase PAK 4 (Homo sapiens, UniProt O96013); assay: Inhibtion of full length recombinant human N-terminal GST/His6-tagged PAK4 expressed in baculovirus infected sf9 insect cells assessed as residual activity at 0.1 uM using tetra LRRWSLG as substrate preincubated for 20 min followed by [gamma33P]ATP addition and measured after 120 mins by Hotspot assay relative to control; conditions: time 140.0 min; how it was run: as §1
Target sequence in this assay (O96013 whole entry, looked up, the tested form may be a part): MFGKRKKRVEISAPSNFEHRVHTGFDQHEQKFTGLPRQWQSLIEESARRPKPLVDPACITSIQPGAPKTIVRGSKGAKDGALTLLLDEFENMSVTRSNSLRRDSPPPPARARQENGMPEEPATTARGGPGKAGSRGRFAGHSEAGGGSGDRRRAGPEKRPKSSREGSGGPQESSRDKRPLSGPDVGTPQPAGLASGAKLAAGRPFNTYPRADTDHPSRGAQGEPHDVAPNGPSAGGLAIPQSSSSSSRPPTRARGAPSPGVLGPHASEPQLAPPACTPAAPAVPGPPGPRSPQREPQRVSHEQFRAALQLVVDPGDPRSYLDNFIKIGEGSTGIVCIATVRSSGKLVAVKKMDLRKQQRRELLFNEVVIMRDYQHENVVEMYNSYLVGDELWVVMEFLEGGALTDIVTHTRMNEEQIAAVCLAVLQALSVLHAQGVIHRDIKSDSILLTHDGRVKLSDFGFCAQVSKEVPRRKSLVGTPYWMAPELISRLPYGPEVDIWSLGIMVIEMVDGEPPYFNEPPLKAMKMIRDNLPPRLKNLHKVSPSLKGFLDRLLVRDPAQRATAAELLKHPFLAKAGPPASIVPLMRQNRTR

[7] = target: LIM domain kinase 1 (Homo sapiens) (UniProt P53667); assay: Inhibition of LIMK1 (unknown origin) assessed as residual activity at 0.1 uM preincubated for 20 min followed by [gamma33P]ATP addition and measured after 120 mins by Hotspot assay relative to control; conditions: time 140.0 min; how it was run: as §1
[8] = target: T1, Serine/threonine-protein kinase PAK 4; assay: Inhibition of full length recombinant human N-terminal GST/His6-tagged PAK4 expressed in baculovirus infected sf9 insect cells using tetra LRRWSLG as substrate preincubated for 20 min followed by [gamma33P]ATP addition and measured after 120 mins by Hotspot assay
Target sequence in this assay (O96013 whole entry, the tested form may be a part): as the sequence (O96013 whole entry, looked up, the tested form may be a part) above

[9] = target: Dual specificity mitogen-activated protein kinase kinase 1 (Homo sapiens) (UniProt Q02750); assay: Inhibition of MEK1 (unknown origin) assessed as residual activity at 0.1 uM preincubated for 20 min followed by [gamma33P]ATP addition and measured after 120 mins by Hotspot assay relative to control; conditions: time 140.0 min; how it was run: as §1
[10] = target: RAC-alpha serine/threonine-protein kinase (Homo sapiens) (UniProt P31749); assay: Inhibition of AKT1 (unknown origin) assessed as residual activity at 0.1 uM preincubated for 20 min followed by [gamma33P]ATP addition and measured after 120 mins by Hotspot assay relative to control; conditions: time 140.0 min; how it was run: as §1
[11] = target: Tyrosine-protein kinase receptor UFO (Homo sapiens) (UniProt P30530); assay: Inhibition of AXL (unknown origin) assessed as residual activity at 0.1 uM preincubated for 20 min followed by [gamma33P]ATP addition and measured after 120 mins by Hotspot assay relative to control; conditions: time 140.0 min; how it was run: as §1
[12] = target: Serine/threonine-protein kinase B-raf (Homo sapiens) (UniProt P15056); assay: Inhibition of BRAF (unknown origin) assessed as residual activity at 0.1 uM preincubated for 20 min followed by [gamma33P]ATP addition and measured after 120 mins by Hotspot assay relative to control; conditions: time 140.0 min; how it was run: as §1
HCT-116 = assay: Antiproliferative activity against human HCT-116 cells assessed as growth inhibition at 1 uM after 72 hrs by Cell Titer-Glo assay relative to control; format: functional; conditions: read-out: GI
How it was run: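 Cells kept at 37 °C in 5% CO2 and plated at 4000 per well. Treated with compound for 72 h. Viability read by CellTiter-Glo luminescence. Each compound run in duplicate, data as means ± SD.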

[13] = target: Receptor-type tyrosine-protein kinase FLT3 (Homo sapiens) (UniProt P36888); assay: Inhibition of FLT3 (unknown origin) assessed as residual activity at 0.1 uM preincubated for 20 min followed by [gamma33P]ATP addition and measured after 120 mins by Hotspot assay relative to control; conditions: time 140.0 min; how it was run: as §1
[14] = target: ALK tyrosine kinase receptor (Homo sapiens) (UniProt Q9UM73); assay: Inhibition of ALK (unknown origin) assessed as residual activity at 0.1 uM preincubated for 20 min followed by [gamma33P]ATP addition and measured after 120 mins by Hotspot assay relative to control; conditions: time 140.0 min; how it was run: as §1

Sequence of RAC-alpha serine/threonine-protein kinase (Homo sapiens) (P31749 whole entry): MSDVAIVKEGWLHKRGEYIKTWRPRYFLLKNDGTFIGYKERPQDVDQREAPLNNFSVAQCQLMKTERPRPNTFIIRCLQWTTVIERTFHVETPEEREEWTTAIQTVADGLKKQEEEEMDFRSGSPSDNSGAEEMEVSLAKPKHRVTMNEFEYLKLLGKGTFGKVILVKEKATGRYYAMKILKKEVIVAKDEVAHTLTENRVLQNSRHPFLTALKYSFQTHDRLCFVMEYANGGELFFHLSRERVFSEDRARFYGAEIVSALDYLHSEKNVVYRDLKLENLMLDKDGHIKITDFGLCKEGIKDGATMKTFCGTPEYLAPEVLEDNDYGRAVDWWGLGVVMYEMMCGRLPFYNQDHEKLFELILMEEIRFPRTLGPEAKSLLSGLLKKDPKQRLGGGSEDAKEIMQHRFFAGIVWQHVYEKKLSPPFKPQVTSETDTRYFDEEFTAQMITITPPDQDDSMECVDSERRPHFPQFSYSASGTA
Sequence of Mast/stem cell growth factor receptor Kit (Homo sapiens) (P10721 whole entry): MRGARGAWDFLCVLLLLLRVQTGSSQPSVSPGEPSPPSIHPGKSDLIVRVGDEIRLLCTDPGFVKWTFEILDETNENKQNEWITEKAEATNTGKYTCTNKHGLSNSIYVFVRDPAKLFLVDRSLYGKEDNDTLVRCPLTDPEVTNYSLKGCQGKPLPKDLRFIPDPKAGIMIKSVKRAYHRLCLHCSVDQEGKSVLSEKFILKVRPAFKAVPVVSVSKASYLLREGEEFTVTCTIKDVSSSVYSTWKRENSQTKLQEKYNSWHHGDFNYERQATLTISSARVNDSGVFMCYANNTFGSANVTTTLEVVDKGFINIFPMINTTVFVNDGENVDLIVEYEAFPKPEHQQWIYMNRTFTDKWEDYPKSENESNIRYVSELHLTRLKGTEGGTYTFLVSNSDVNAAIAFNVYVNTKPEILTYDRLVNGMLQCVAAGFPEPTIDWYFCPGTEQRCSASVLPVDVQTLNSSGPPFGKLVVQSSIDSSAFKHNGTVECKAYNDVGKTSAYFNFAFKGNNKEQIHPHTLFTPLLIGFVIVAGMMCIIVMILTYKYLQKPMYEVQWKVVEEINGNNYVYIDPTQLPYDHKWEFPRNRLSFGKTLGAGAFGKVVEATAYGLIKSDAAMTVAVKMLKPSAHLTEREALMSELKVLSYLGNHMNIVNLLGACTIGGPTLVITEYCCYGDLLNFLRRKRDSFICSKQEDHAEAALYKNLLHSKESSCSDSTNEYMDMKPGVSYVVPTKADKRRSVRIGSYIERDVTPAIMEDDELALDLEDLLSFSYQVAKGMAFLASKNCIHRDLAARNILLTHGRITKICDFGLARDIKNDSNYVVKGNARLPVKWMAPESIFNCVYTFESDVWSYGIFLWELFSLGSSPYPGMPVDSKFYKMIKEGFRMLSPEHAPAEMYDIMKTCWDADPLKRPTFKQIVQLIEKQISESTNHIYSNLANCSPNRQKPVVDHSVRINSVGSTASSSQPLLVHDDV
Sequence of Receptor-type tyrosine-protein kinase FLT3 (Homo sapiens) (P36888 whole entry): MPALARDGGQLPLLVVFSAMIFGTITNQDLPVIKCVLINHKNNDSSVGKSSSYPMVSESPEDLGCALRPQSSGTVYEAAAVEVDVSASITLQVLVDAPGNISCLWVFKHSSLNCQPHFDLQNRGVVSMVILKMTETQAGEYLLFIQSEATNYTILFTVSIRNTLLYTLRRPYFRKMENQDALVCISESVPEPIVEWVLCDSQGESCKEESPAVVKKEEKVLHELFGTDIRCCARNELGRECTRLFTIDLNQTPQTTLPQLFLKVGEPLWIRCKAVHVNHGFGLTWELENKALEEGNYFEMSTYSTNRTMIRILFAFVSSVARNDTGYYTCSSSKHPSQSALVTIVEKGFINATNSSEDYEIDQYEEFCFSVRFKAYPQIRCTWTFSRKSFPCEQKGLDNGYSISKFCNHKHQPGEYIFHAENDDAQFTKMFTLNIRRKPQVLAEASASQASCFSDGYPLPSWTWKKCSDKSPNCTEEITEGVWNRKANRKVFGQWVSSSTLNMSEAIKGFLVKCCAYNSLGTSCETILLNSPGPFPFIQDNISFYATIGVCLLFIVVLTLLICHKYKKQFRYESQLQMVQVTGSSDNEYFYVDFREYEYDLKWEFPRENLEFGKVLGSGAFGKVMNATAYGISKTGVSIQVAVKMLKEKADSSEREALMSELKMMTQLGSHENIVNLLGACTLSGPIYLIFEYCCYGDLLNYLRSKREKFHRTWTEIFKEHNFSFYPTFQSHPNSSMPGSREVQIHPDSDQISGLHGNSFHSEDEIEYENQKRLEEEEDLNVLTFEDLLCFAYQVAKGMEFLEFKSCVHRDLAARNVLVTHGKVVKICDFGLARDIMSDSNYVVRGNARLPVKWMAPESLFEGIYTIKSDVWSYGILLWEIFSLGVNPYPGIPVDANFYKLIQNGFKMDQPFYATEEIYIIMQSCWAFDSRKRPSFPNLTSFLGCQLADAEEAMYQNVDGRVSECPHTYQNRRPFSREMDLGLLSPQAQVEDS
Sequence of Serine/threonine-protein kinase 24 (Homo sapiens) (Q9Y6E0 whole entry, looked up): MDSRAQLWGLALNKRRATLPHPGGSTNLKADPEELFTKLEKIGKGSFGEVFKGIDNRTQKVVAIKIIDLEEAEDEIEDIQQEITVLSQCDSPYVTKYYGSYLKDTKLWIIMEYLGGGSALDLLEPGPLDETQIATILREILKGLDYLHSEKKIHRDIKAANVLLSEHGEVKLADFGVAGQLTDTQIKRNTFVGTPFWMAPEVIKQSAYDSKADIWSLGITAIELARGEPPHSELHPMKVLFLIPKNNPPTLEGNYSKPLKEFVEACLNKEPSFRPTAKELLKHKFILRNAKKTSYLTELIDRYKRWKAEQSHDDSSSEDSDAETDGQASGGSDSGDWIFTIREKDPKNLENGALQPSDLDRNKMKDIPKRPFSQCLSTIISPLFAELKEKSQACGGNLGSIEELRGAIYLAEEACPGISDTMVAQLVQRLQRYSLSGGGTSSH
Sequence of Serine/threonine-protein kinase B-raf (Homo sapiens) (P15056 whole entry): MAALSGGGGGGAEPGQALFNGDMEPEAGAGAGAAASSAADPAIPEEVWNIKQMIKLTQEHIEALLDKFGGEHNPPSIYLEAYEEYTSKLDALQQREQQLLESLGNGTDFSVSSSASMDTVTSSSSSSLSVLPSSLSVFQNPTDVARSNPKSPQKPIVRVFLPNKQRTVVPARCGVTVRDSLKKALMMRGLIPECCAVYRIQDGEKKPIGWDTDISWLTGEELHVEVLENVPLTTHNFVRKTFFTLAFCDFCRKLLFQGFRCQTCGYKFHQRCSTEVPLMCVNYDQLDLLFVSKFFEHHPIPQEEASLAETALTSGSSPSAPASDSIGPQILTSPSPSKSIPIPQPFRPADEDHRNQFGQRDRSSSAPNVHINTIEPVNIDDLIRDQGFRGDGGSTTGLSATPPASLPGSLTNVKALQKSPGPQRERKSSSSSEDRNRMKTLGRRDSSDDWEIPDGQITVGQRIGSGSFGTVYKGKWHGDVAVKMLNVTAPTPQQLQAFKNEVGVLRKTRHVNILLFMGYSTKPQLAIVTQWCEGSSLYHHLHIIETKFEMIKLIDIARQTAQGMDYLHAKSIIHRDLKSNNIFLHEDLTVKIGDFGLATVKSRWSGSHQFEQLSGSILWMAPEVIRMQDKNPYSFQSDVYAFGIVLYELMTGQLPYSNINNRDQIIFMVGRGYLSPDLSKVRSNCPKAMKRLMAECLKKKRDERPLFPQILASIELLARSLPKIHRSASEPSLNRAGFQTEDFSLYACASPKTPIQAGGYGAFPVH
Sequence of Serine/threonine-protein kinase PAK 2 (Homo sapiens) (Q13177 whole entry, the tested form may be a part): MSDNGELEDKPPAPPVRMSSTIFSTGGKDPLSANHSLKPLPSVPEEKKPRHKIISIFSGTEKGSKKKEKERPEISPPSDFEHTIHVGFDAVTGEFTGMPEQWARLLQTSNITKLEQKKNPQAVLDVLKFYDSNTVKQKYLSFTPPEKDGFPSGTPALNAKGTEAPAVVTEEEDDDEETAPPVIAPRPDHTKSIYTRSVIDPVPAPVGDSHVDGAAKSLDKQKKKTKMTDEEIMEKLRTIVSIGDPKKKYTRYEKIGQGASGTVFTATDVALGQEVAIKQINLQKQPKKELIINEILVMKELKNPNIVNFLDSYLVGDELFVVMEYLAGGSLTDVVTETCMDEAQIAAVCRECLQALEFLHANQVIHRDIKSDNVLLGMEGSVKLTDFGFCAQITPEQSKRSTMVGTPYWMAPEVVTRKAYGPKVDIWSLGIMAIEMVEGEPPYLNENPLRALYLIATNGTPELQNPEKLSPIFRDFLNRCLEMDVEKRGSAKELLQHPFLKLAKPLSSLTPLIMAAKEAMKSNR

Cc1cccn(-c2ccc(-c3ccc4c(C(=O)NCc5ccncc5)n[nH]c4c3)c(Cl)c2)c1=O
Activity (MDA-MB-231): Dose-dependent effect
Activity [1]: 99.2%
Activity [2]: 92.4%
Activity [3]: 99%
Activity [4]: 28%
Activity [5]: 64%
Activity [6]: 104%
Activity [7]: 115%
IC50 [8]: > 10 µM
Activity [9]: 84.4%
Activity [10]: 98.8%
Activity [11]: 88.4%
Activity [12]: 84.4%
inhibition of growth at 1 µM (HCT-116): 8.73%
Activity [13]: 98.8%
Activity [14]: 97%
